Holding throughout (type): functional, cell-based
Test [1] concerns A549. Nature of the test: Antiproliferative activity against human A549 cells at 20 ug/ml after 48 hrs by MTT assay. For orientation: Tetrazolium dyes change colour on reduction, which living cells bring about.
For test [2], the system named is H4. Nature of the test: Antiproliferative activity against human H4 cells at 20 ug/ml after 48 hrs by MTT assay.
Test [3] deals with T-24. Nature of the test: Antiproliferative activity against human T24 cells at 20 ug/ml after 48 hrs by MTT assay.
Test [4] deals with HeLa. Nature of the test: Antiproliferative activity against human HeLa cells at 20 ug/ml after 48 hrs by MTT assay.
Test [5] deals with HCT-116. The test can be described thus: Antiproliferative activity against human HCT116 cells at 20 ug/ml after 48 hrs by MTT assay.
For test [6], the system named is SH-SY5Y. The test can be described thus: Antiproliferative activity against human SH-SY5Y cells at 20 ug/ml after 48 hrs by MTT assay.
Test [7] concerns U-251. The test can be described thus: Antiproliferative activity against human U251 cells at 20 ug/ml after 48 hrs by MTT assay.
Test [8] is described as follows: Antiproliferative activity against human H4 cells after 48 hrs by MTT assay. The conditions noted are these: H4, 48 h. In a few lines:
(§1)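 H4 and U251 glioma cells were maintained in MEM-EBSS with 10% FBS at 37 °C and 5% CO2. Cells were plated at 10^4 per well and attached overnight. They were treated 4 h with serially diluted compound (DMSO stock 10 mg/mL; vehicle 0.2% DMSO), then given fresh DMEM for 48 h. MTT (0.5 mg/mL) was added for 3 h, DMSO used to solubilise, and A540 read. IC50 reported.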

Test [9] has as its system SH-SY5Y. The test can be described thus: Antiproliferative activity against human SH-SY5Y cells after 48 hrs by MTT assay. The gist of the method: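 SH-SY5Y cells were grown in DMEM with 10% FBS at 37 °C and 5% CO2, seeded at 10^4 cells/well and left to attach overnight. Cells were exposed to serial dilutions from a 10 mg/mL DMSO stock (vehicle 0.2% DMSO) for 4 h at 37 °C, then grown 48 h in fresh DMEM. MTT (0.5 mg/mL) was added for 3 h in the dark, formazan dissolved in DMSO, and absorbance read at 540 nm.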

Test [10] deals with U-251. Nature of the test: Antiproliferative activity against human U251 cells after 48 hrs by MTT assay. The conditions noted are these: U-251, 48 h. In a few lines: as §1
Test [11] relates to HeLa. The test can be described thus: Antiproliferative activity against human HeLa cells after 48 hrs by MTT assay. In a few lines: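 HeLa cells were grown in RPMI 1640 with 10% FBS at 37 °C and 5% CO2 and seeded at 10^4 per well overnight. Serial dilutions (DMSO stock 10 mg/mL; vehicle 0.2% DMSO) were applied for 4 h at 37 °C, then the medium was replaced with fresh DMEM for 48 h. MTT (0.5 mg/mL) was added for 3 h in the dark, formazan dissolved in DMSO, and absorbance read at 540 nm. IC50 reported.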

Test [12] concerns A549. The test can be described thus: Antiproliferative activity against human A549 cells after 48 hrs by MTT assay. The settings on record: A549, 48 h. The gist of the method: (§2)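 A549, T24 and HCT116 cells were grown in McCoy's 5A with 10% FBS at 37 °C and 5% CO2. Cells were seeded at 10^4 per well and attached overnight. They were exposed for 4 h to serial dilutions (DMSO stock 10 mg/mL; vehicle 0.2% DMSO), then grown 48 h in fresh DMEM. MTT (0.5 mg/mL) was added for 3 h, formazan dissolved in DMSO, and A540 read. IC50 reported.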

Test [13] in a line: Antiproliferative activity against human HCT116 cells after 48 hrs by MTT assay. The conditions noted are these: HCT-116, 48 h. The gist of the method:
as §2

The nature of test [14]: Antiproliferative activity against human T24 cells after 48 hrs by MTT assay. The conditions noted are these: T-24, 48 h. In a few lines:
as §2

The source made the active and inactive calls. The calls are words filed in the database; no cut-off is given here. Some results are limits rather than exact numbers.

`C/C1=C/CC(C)(C)/C=C/C[C@]2(C)OC3=CC(=O)O[C@]4(C)CC(=O)O[C@]34C[C@H]2C[C@@H]1O`: the outcome in [1], in test [2], in test [3], in [4], in test [5] and in test [6] was inactive. Moreover, in test [7], the result was inactive.
With `Cn1nnc2c(C(N)=O)ncn2c1=O` [TEMOZOLOMIDE], the half-maximal inhibitory concentration (IC50) in test [8], in [9] and in test [10] was above 100000 nM in each case.
For the compound `C/C1=C/CC(C)(C)[C@@H]2O[C@H]2C[C@@]2(C)O[C@@H]2C[C@@H]1O`, the outcome in [1], in test [2], in [3], in test [4], in [5] and in test [6] was inactive. Besides, the result in test [7] was inactive.
Consider `CC1=CC(=O)O[C@@]12C[C@H]1C[C@H](O)[C@@]3(C)Oc4cc(O)cc(C)c4C[C@H]3CC(C)(C)/C=C/C[C@]1(C)O/C2=C\C(=O)O`, for which the figures for the half-maximal inhibitory concentration (IC50) in test [9] and in [11] were 81100 nM and 14300 nM, respectively.
For `Cc1cc(=O)c(O)cc2c1C[C@H]1CC(C)(C)/C=C/C[C@]3(C)Oc4cc(O)c(=O)cc(C)c4C[C@H]3C[C@H](O)[C@@]1(C)O2`, the IC50 (as a rule, the concentration that gives 50% inhibition) in test [8] was 130 nM; in [9], 80 nM; in test [12] it was 30.6 nM; in [13], 31.2 nM; in [10] it was 100 nM; in test [11] it was 8.2 nM. In [14], the IC50 stood at 12.5 nM.

(Values after ChEMBL document CHEMBL3758071, “Phomanolides A and B from the Fungus Phoma sp.: Meroterpenoids Derived from a Putative Tropolonic Sesquiterpene via Hetero-Diels-Alder Reactions” (J Nat Prod, 2015).)
